Residue numbers refer to the chain shown, from its start. Activity calls are given as the source filed them. The rule behind the calls is not given here. Where a SMILES comes first, the peptide text is derived from it. [ ]: non-standard residue; d: D form. NMeF = CN[C@@H](Cc1ccccc1)C(=O)O
Experiments:
Neuromedin-K receptor [1] = target: T1, Neuromedin-K receptor (Homo sapiens, UniProt P29371); test: Competitive inhibition at wild type human NK3 expressed in HEK293 cells assessed as decrease in [MePhe7]NKB-induced [3H]IP accumulation after 20 mins; assay type: cell-based; conditions: read-out: pA2 (converted)
T1 sequence (P29371 whole entry): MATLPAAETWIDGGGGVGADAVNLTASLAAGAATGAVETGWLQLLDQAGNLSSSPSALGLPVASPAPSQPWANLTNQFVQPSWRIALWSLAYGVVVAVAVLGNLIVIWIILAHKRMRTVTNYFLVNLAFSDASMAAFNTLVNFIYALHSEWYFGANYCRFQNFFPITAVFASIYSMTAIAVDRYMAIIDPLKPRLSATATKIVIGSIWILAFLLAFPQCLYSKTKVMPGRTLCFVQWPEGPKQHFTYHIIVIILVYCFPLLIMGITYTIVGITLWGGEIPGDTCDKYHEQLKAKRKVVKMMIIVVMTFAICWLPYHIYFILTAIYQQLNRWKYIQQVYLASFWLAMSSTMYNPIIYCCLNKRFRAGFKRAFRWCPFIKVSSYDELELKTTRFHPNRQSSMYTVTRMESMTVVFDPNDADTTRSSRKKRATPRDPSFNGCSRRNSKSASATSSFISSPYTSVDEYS
Summary of the method: (§1)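 HEK293 cells transiently expressing human NK3 WT or mutant, labeled with myo-[³H]inositol in LiCl buffer. Antagonist preincubated 20 min at 37 °C, then [MePhe⁷]NKB (0.01 nM–1 μM) added for 45 min at 37 °C. [³H]IP read by SPA beads. Schild analysis of EC50 shift and Emax depression across increasing antagonist concentrations gives pA2, slope and mode of antagonism.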

Neuromedin-K receptor [2] = target: T2, Neuromedin-K receptor (Homo sapiens, UniProt P29371, Y315F); test: Competitive inhibition at human NK3 Y315F6.51 mutant expressed in HEK293 cells assessed as decrease in [MePhe7]NKB-induced [3H]IP accumulation after 20 mins; assay type: cell-based; conditions: read-out: pA2 (converted); summary of the method: as §1
Neuromedin-K receptor [3] = target: T2, Neuromedin-K receptor; test: Displacement of radioligand [3H]osanetant at human NK3 Y315F6.51 mutant expressed in HEK293 cells; assay type: cell-based
Substance-P receptor [4] = target: T3, Substance-P receptor (Homo sapiens, UniProt P25103, F264Y); test: Displacement of radioligand [3H]SP from human NK1 F264Y6.51 mutant expressed in HEK293 cells; assay type: cell-based
Summary of the method: (§2)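 Membranes from transiently transfected HEK293 cells, 2.5 μg protein/well, in 50 mM HEPES pH 7.4 with 3 mM MnCl2, phosphoramidon, leupeptin and 0.04% BSA. 10 competitor concentrations (0.0003–10 μM), 90 min at rt. Nonspecific binding with 10 μM NK1 antagonist. Filtration, then scintillation counting. Ki by Cheng–Prusoff. Three experiments, each in duplicate.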

HEK293 [5] = test: Selectivity ratio of Ki for wild type human NK3 receptor expressed in HEK293 cells to Ki for human NK3 Y315F6.51 mutant expressed in HEK293 cells; assay type: cell-based
Neuromedin-K receptor [6] = target: T1, Neuromedin-K receptor; test: Displacement of [3H]osanetant from wild type human NK3 receptor expressed in HEK293 cells; assay type: cell-based
Substance-P receptor [7] = target: T4, Substance-P receptor (Homo sapiens, UniProt P25103); test: Displacement of radioligand [3H]SP from wild type human NK1 receptor expressed in HEK293 cells; assay type: cell-based; summary of the method: as §2
Substance-P receptor [8] = target: T4, Substance-P receptor; test: Noncompetitive inhibition of wild type human NK1 receptor expressed in HEK293 cells assessed as decrease in SP1-induced [3H]IP accumulation after 20 mins; assay type: cell-based
[9] = test system: Substance-P receptor (Homo sapiens), P25103 [F264Y]; test: Noncompetitive inhibition of human NK1 F264Y6.51 mutant receptor expressed in HEK293 cells assessed as decrease in SP1-induced [3H]IP accumulation after 20 mins; assay type: cell-based
Substance-P receptor [10] = target: T4, Substance-P receptor; test: Binding affinity at human NK1 receptor
Neuromedin-K receptor [11] = target: T5, Neuromedin-K receptor (Homo sapiens, UniProt P29371, H316W); test: Agonist activity at human NK3 H316W mutant expressed in HEK293 cells assessed as [3H]IP accumulation after 45 mins; assay type: functional, cell-based
Summary of the method: (§3)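 Human NK3 (WT or point mutant) transiently transfected into HEK293 cells and labeled with 5 μCi/mL myo-[³H]inositol. Assay buffer HBSS/20 mM HEPES pH 7.4 with 8 mM LiCl. [MePhe⁷]NKB at 0.01 nM–1 μM for 45 min at 37 °C. Lysis in 20 mM formic acid; [³H]IP captured on yttrium silicate SPA beads. EC50 and Hill slope from a four-parameter fit. Emax given as % of the WT fitted maximum from the same day.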

Neuromedin-K receptor [12] = target: Neuromedin-K receptor (Homo sapiens, UniProt P29371, Y247A); test: Agonist activity at human NK3 Y247A mutant expressed in HEK293 cells assessed as [3H]IP accumulation after 45 mins; assay type: functional, cell-based; summary of the method: as §3
Neuromedin-K receptor [13] = target: T6, Neuromedin-K receptor (Homo sapiens, UniProt P29371, Y247F); test: Agonist activity at human NK3 Y247F mutant expressed in HEK293 cells assessed as [3H]IP accumulation after 45 mins; assay type: functional, cell-based; summary of the method: as §3
Neuromedin-K receptor [14] = target: T7, Neuromedin-K receptor (Homo sapiens, UniProt P29371, H316F); test: Agonist activity at human NK3 H316F mutant expressed in HEK293 cells assessed as [3H]IP accumulation after 45 mins; assay type: functional, cell-based; summary of the method: as §3
Neuromedin-K receptor [15] = target: T1, Neuromedin-K receptor; test: Agonist activity at wild type human NK3 receptor expressed in HEK293 cells assessed as [3H]IP accumulation after 45 mins; assay type: functional, cell-based; summary of the method: as §3
Neuromedin-K receptor [16] = target: T8, Neuromedin-K receptor (Homo sapiens, UniProt P29371, Y247W); test: Agonist activity at human NK3 Y247W mutant expressed in HEK293 cells assessed as [3H]IP accumulation after 45 mins; assay type: functional, cell-based; summary of the method: as §3
[17] = test system: T9, Neuromedin-K receptor (Homo sapiens), P29371 [Y315F]; test: Antagonist activity at human NK3 Y315F6.51 mutant expressed in HEK293 cells assessed as decrease in [MePhe7]NKB-induced [3H]IP accumulation at 10 nM after 20 mins; assay type: functional, cell-based
T9 sequence (whole entry): T1 sequence (P29371 whole entry) with Y315F

[18] = test system: T9, Neuromedin-K receptor (Homo sapiens), P29371 [Y315F]; test: Noncompetitive inhibition at human NK3 Y315F6.51 mutant expressed in HEK293 cells assessed as decrease in [MePhe7]NKB-induced [3H]IP accumulation after 20 mins; assay type: cell-based; summary of the method: as §1
[19] = target: T10, Neuromedin-K receptor (Homo sapiens) (UniProt P29371); test: Noncompetitive inhibition at wild type human NK3 expressed in HEK293 cells assessed as decrease in [MePhe7]NKB-induced [3H]IP accumulation after 20 mins; assay type: cell-based; summary of the method: as §1
T10 sequence (whole entry): T1 sequence (P29371 whole entry)

Substance-P receptor [20] = target: T3, Substance-P receptor; test: Partial noncompetitive inhibition of human F264Y6.51 mutant expressed in HEK293 cells assessed as decrease in SP1-induced [3H]IP accumulation after 20 mins; assay type: cell-based; conditions: read-out: pA2 (converted)
Neuromedin-K receptor [21] = target: T6, Neuromedin-K receptor; test: Displacement of radioligand [3H]osanetant at human NK3 Y247F mutant expressed in HEK293 cells; assay type: cell-based
Neuromedin-K receptor [22] = target: T7, Neuromedin-K receptor; test: Displacement of radioligand [3H]osanetant at human NK3 H316F mutant expressed in HEK293 cells; assay type: cell-based
Neuromedin-K receptor [23] = target: T6, Neuromedin-K receptor; test: Competitive inhibition at human NK3 Y247F5.38 mutant expressed in HEK293 cells assessed as decrease in [MePhe7]NKB-induced [3H]IP accumulation after 20 mins; assay type: cell-based; conditions: read-out: pA2 (converted)
HEK293 [24] = test: Selectivity ratio of Ki for human NK3 Y247F mutant expressed in HEK293 cells to Ki for wild type human NK3 receptor expressed in HEK293 cells; assay type: cell-based
HEK293 [25] = test: Selectivity ratio of Ki for human NK3 Y247W mutant expressed in HEK293 cells to Ki for wild type human NK3 receptor expressed in HEK293 cells; assay type: cell-based
HEK293 [26] = test: Selectivity ratio of Ki for human NK3 H316F mutant expressed in HEK293 cells to Ki for wild type human NK3 receptor expressed in HEK293 cells; assay type: cell-based
Neuromedin-K receptor [27] = target: T8, Neuromedin-K receptor; test: Displacement of radioligand [3H]osanetant at human NK3 Y247W mutant expressed in HEK293 cells; assay type: cell-based
Neuromedin-K receptor [28] = target: T5, Neuromedin-K receptor; test: Displacement of radioligand [3H]osanetant at human NK3 H316W mutant expressed in HEK293 cells; assay type: cell-based
[29] = test system: T11, Neuromedin-K receptor (Homo sapiens), P29371 [H316W]; test: Antagonist activity at human NK3 H316W6.52 mutant expressed in HEK293 cells assessed as decrease in [MePhe7]NKB-induced [3H]IP accumulation after 20 mins; assay type: functional, cell-based; summary of the method: as §1
T11 sequence (whole entry): T1 sequence (P29371 whole entry) with H316W

T4 sequence (P25103 whole entry): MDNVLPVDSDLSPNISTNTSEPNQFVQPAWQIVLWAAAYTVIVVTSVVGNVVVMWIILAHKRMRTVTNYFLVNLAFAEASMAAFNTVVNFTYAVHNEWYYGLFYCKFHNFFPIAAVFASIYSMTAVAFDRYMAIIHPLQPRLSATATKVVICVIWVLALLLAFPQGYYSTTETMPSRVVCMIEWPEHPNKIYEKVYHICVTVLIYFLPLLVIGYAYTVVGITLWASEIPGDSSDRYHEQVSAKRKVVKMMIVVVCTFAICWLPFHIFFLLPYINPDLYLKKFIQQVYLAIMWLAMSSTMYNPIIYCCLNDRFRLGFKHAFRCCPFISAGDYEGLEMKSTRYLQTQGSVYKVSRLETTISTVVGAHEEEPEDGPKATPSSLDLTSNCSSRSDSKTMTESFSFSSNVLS
T6 sequence (P29371 whole entry Y247F): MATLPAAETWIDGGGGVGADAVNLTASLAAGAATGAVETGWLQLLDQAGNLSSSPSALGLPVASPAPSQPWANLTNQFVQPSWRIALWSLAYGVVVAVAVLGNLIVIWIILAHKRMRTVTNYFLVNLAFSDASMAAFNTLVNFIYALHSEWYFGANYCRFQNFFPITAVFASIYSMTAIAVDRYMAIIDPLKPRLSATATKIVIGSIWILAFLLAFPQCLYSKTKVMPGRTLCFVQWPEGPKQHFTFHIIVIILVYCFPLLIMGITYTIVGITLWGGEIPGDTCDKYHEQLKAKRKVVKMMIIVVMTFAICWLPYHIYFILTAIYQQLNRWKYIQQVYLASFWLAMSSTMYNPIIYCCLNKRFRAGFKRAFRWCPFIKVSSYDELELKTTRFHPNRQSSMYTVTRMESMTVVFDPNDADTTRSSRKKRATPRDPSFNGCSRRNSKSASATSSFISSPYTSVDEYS
T2 sequence (P29371 whole entry Y315F): as the sequence (P29371 whole entry Y247F) above, with F247Y, Y315F counted along it
Substance-P receptor (Homo sapiens), P25103 [F264Y], sequence (P25103 whole entry F264Y): as the sequence (P25103 whole entry) above, with F264Y counted along it
T3 sequence (P25103 whole entry F264Y): as the sequence (P25103 whole entry) above, with F264Y counted along it
T5 sequence (P29371 whole entry H316W): as the sequence (P29371 whole entry Y247F) above, with F247Y, H316W counted along it
T7 sequence (P29371 whole entry H316F): as the sequence (P29371 whole entry Y247F) above, with F247Y, H316F counted along it
T8 sequence (P29371 whole entry Y247W): as the sequence (P29371 whole entry Y247F) above, with F247W counted along it
Neuromedin-K receptor (Homo sapiens, UniProt P29371, Y247A), sequence (P29371 whole entry Y247A): as the sequence (P29371 whole entry Y247F) above, with F247A counted along it

Kb (Neuromedin-K receptor [1])	Kb (Neuromedin-K receptor [2])	Ki (Neuromedin-K receptor [3])	Ki (Substance-P receptor [4])	Ki (Neuromedin-K receptor [6])	Ki (Substance-P receptor [7])	inhibition (Substance-P receptor [8])	inhibition [9]	inhibition [18]	SMILES	Ratio Ki (HEK293 [5])	also measured
120 nM	20.9 nM	2.5 nM	2.1 nM	11.9 nM	1.3 nM	Active	Active	–	Cc1cc(F)ccc1-c1cc(N2CC[C@H](O)C2)ncc1N(C)C(=O)C(C)(C)c1cc(C(F)(F)F)cc(C(F)(F)F)c1	4.8	–
–	–	–	–	–	–	–	–	–	CSCC[C@H](NC(=O)[C@H](CC(C)C)NC(=O)CNC(=O)[C@H](Cc1ccccc1)N(C)C(=O)[C@H](Cc1ccccc1)NC(=O)[C@H](Cc1ccccc1)NC(=O)[C@H](CC(=O)O)NC(=O)[C@H](Cc1cnc[nH]1)NC(=O)[C@H](CCSC)NC(=O)[C@@H](N)CC(=O)O)C(N)=O (H-DMHDFF[NMeF]GLM-NH2)	–	Ki (Substance-P receptor [10]): > 10000 nM; EC50 (Neuromedin-K receptor [11]): 3.48 nM; EC50 (Neuromedin-K receptor [12]): Not Active; EC50 (Neuromedin-K receptor [13]): 2.22 nM; EC50 (Neuromedin-K receptor [14]): Not Active; EC50 (Neuromedin-K receptor [15]): 0.71 nM; EC50 (Neuromedin-K receptor [16]): Not Active
123 nM	2.45 nM	0.7 nM	1.4 nM	2.4 nM	0.4 nM	Active	Active	–	Cc1cc(F)ccc1-c1cc(N2CCN(S(C)(=O)=O)CC2)ncc1N(C)C(=O)C(C)(C)c1cc(C(F)(F)F)cc(C(F)(F)F)c1	3.4	–
–	–	0.6 nM	1.3 nM	1.2 nM	0.7 nM	Active	–	Active	Cc1cc(F)ccc1-c1cc(N2CCN(S(C)(=O)=O)C[C@H]2CO)ncc1N(C)C(=O)C(C)(C)c1cc(C(F)(F)F)cc(C(F)(F)F)c1	2	Activity [17]: Active; inhibition [19]: Active; Kb (Substance-P receptor [20]): 17 nM
16.2 nM	–	0.2 nM	0.5 nM	1.7 nM	0.3 nM	Active	Active	Active	Cc1cc(F)ccc1-c1cc(N2CCN(S(C)(=O)=O)[C@@H](C)C2)ncc1N(C)C(=O)C(C)(C)c1cc(C(F)(F)F)cc(C(F)(F)F)c1	8.5	Ki (Neuromedin-K receptor [21]): 1.8 nM; Ki (Neuromedin-K receptor [22]): 19.7 nM; Kb (Neuromedin-K receptor [23]): 47.9 nM; Ratio Ki (HEK293 [24]): 1.1; Ratio Ki (HEK293 [25]): 3; Ratio Ki (HEK293 [26]): 11.6; Ki (Neuromedin-K receptor [27]): 5.1 nM; Ki (Neuromedin-K receptor [28]): > 10000 nM; Activity [29]: inactive

Reference: ChEMBL document CHEMBL2203099, “Identification of a crucial amino acid in the helix position 6.51 of human tachykinin neurokinin 1 and 3 receptors contributing to the insurmountable mode of antagonism by dual NK₁/NK₃ antagonists” (J Med Chem, 2012)
